pEC50: −log10 of the molar value. Converted amounts (≈) assume the structure as drawn. The source made the active and inactive calls. The rule behind the calls is not given here.
Experiments:
[1] = target: Cystic fibrosis transmembrane conductance regulator (Homo sapiens, UniProt P13569, F508DEL); experiment: (§1) Potentiation of CFTR F508del mutant (unknown origin) expressed in human CFBE41o cells incubated for 10 mins in presence of forskolin measured for 7 secs by YFP halide assay; format: cell-based
Chain of Cystic fibrosis transmembrane conductance regulator (Homo sapiens, UniProt P13569, F508DEL) (P13569 as listed by the source): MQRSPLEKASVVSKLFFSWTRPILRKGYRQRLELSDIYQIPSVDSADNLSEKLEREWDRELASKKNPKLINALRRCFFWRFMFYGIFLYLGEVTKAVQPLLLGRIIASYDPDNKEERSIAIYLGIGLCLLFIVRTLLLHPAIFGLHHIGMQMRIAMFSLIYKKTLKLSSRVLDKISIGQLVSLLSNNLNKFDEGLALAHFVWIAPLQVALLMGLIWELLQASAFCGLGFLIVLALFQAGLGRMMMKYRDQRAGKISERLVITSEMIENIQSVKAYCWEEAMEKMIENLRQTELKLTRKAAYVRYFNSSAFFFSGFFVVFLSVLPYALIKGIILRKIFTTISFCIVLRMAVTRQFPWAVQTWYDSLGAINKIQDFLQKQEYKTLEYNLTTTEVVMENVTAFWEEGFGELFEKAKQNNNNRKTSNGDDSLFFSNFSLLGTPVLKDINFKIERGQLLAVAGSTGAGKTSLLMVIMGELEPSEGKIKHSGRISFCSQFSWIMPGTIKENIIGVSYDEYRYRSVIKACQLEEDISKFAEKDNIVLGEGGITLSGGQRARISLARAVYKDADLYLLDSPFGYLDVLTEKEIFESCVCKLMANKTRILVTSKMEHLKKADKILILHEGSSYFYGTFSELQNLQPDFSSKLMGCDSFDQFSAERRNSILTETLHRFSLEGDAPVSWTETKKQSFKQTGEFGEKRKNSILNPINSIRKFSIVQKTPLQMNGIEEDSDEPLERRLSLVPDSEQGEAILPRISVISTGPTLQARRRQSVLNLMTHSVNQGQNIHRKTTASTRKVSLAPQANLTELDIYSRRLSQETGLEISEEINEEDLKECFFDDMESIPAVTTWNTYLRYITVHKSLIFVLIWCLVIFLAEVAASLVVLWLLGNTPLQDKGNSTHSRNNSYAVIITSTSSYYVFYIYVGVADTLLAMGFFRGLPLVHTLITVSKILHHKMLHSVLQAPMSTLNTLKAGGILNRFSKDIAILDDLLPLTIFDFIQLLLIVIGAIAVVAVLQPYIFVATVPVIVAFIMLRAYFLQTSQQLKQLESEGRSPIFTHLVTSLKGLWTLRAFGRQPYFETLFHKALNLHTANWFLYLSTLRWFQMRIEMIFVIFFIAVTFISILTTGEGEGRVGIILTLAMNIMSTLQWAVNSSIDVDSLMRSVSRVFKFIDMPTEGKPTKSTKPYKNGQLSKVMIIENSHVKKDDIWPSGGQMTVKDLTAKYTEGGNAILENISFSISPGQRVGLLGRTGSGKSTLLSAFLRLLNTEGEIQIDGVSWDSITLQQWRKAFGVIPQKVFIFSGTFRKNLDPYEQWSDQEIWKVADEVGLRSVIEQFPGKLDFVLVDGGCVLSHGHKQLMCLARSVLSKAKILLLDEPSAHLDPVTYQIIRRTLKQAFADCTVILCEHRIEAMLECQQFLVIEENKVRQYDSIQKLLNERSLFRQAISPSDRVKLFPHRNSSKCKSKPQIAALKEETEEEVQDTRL
Summary of the method: (§2)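 CFBE41o- cells (CF bronchial line) transduced by adenovirus with F508del CFTR and YFP (H148Q/I152L/F47L). Cells held 24 h at 27°C, then treated 10 min at room temperature with 10 µM forskolin plus potentiator. YFP fluorescence read for 7 s across addition of NaI buffer (137 mM NaI). Activity = 1-(F/F0).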

[2] = tested on: Cystic fibrosis transmembrane conductance regulator (Homo sapiens), P13569 [F508del]; experiment: as §1; format: cell-based; parameters: concentration or dose not given beside the values; summary of the method: as §2
Chain of Cystic fibrosis transmembrane conductance regulator (Homo sapiens), P13569 [F508del] (P13569 as listed by the source): as above

[3] = tested on: Cystic fibrosis transmembrane conductance regulator (Homo sapiens), P13569 [G551D]; experiment: (§3) Potentiation of CFTR G551D mutant (unknown origin) expressed in HEK293 cells incubated for 10 mins in presence of forskolin measured for 2 mins by YFP halide assay; format: cell-based; parameters: concentration or dose not given beside the values
Chain of Cystic fibrosis transmembrane conductance regulator (Homo sapiens), P13569 [G551D] (P13569 whole entry G551D): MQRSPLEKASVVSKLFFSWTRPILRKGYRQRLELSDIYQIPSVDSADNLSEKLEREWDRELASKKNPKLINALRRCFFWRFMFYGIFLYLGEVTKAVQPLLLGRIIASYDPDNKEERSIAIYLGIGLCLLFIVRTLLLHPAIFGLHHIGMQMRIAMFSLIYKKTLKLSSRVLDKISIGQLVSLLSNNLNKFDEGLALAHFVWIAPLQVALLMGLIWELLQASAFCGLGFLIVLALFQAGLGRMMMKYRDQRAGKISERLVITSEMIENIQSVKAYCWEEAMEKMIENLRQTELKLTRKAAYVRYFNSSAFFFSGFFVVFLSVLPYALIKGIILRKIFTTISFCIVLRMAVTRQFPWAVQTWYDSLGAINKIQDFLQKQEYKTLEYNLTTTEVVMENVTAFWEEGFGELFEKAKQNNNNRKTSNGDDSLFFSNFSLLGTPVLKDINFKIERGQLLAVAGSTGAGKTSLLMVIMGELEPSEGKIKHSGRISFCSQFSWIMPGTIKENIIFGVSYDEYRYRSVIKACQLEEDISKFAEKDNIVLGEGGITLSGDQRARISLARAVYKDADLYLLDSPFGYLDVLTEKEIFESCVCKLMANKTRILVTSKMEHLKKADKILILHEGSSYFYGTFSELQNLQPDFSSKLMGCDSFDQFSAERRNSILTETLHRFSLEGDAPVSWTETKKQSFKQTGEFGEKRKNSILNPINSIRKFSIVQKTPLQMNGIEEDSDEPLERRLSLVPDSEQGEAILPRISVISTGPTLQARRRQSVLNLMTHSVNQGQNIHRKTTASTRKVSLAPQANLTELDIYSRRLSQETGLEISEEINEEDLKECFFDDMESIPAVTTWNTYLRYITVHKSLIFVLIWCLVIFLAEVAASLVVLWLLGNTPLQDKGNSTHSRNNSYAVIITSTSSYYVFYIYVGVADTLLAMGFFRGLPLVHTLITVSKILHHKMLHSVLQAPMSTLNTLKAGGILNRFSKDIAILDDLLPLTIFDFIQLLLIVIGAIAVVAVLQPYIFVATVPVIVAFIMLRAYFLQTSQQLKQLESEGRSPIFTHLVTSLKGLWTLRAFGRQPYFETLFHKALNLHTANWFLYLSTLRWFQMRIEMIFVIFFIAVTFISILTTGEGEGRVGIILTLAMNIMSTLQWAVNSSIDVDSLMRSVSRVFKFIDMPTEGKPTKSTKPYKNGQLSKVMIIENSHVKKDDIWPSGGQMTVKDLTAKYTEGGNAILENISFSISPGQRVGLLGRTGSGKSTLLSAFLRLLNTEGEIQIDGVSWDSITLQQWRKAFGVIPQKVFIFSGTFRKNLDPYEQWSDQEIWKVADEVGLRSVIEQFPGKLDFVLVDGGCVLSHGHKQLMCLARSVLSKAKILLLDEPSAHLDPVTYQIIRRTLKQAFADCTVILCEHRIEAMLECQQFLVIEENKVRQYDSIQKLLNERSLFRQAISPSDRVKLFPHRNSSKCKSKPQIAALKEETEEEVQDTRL
Summary of the method: (§4)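 HEK293 cells transfected with the mutant CFTR (G551D, G178R, S549N or R117H) and YFP (H148Q/I152L/F47L), seeded directly after transfection, then 24 h at 37°C. Treated 10 min at room temperature with 10 µM forskolin plus potentiator. Fluorescence read for 2 min across addition of NaI buffer (375 mM NaI). Activity = 1-(F/F0).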

[4] = target: T1, Cystic fibrosis transmembrane conductance regulator (Homo sapiens, UniProt P13569, G551D); experiment: as §3; format: cell-based; summary of the method: as §4
T1 sequence (P13569 whole entry G551D): as above

[5] = Half life in dog at 1 mg/kg, iv; format: ADME, organism-based, Canis lupus familiaris; settings: in vivo
Summary of the method: (§5)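 IV PK in rat and dog at 1 mg/kg. Cl, Cl,unb (L/h/kg), Vd (L/kg) and T1/2 (h) were derived from plasma levels.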

[6] = Thermodynamic solubility of the compound at pH 3; format: physicochemical; settings: buffer, read-out: Therm_solubility
[7] = tested on: Cystic fibrosis transmembrane conductance regulator (Homo sapiens), P13569 [F508del]; experiment: Potentiation of CFTR F508del mutant in primary HBE cells assessed as increase in channel conductivity measured every 2 mins for 20 mins by TECC assay; format: cell-based
Summary of the method: (§6)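 TECC on primary epithelia bathed both sides in NaCl Ringer, pH 7.4, at 37°C. Apical amiloride 100 µM; forskolin 10 µM apical and basolateral. One compound concentration per transwell. EC50 derived from the increase in Ieq. Duplicate or triplicate, mean ± SEM; 10 µM CFTRinh-172 used for specificity.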

[8] = Clearance in rat at 1 mg/kg, iv; format: ADME, organism-based; settings: in vivo; summary of the method: as §5
[9] = tested on: Rattus norvegicus; experiment: Unbound clearance in rat at 1 mg/kg, iv; format: ADME, organism-based; settings: in vivo; summary of the method: as §5
[10] = tested on: Cystic fibrosis transmembrane conductance regulator (Homo sapiens), P13569 [R117H]; experiment: Potentiation of CFTR R117H mutant (unknown origin) expressed in HEK293 cells incubated for 10 mins in presence of forskolin measured for 2 mins by YFP halide assay relative to ivacaftor; format: cell-based
Chain of Cystic fibrosis transmembrane conductance regulator (Homo sapiens), P13569 [R117H] (P13569 whole entry R117H): as the sequence (P13569 whole entry G551D) above, with R117H, D551G counted along it

[11] = Volume of distribution in rat at 1 mg/kg, iv; format: ADME, organism-based; settings: in vivo; summary of the method: as §5
[12] = Unbound intrinsic clearance in human microsomes; format: ADME, Microsome
[13] = target: T2, Cytochrome P450 1A2 (Homo sapiens, UniProt P05177); experiment: Inhibition of CYP1A2 (unknown origin); format: ADME
T2 sequence (P05177 whole entry): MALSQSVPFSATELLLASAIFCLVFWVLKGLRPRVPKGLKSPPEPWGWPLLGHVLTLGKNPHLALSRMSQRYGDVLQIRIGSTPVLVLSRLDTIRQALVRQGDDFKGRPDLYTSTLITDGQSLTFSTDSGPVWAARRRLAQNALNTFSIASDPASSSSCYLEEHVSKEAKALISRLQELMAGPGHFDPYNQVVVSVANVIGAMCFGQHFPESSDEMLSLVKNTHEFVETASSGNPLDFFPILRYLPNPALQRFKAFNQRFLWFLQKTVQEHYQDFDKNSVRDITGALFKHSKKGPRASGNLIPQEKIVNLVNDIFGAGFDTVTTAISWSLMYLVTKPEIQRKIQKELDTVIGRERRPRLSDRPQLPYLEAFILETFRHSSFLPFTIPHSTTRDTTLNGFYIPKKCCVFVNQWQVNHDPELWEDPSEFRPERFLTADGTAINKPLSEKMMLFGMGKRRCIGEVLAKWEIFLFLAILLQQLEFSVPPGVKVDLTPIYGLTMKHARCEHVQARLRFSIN

[14] = tested on: Cystic fibrosis transmembrane conductance regulator (Homo sapiens), P13569 [G551D]; experiment: Potentiation of CFTR G551D mutant in primary HBE cells assessed as increase in channel conductivity measured every 2 mins for 20 mins by TECC assay relative to ivacaftor; format: cell-based
[15] = target: Voltage-gated inwardly rectifying potassium channel KCNH2 (Homo sapiens, UniProt Q12809); experiment: Inhibition of human ERG by manual patch clamp method
[16] = Volume of distribution in dog at 1 mg/kg, iv; format: ADME, organism-based, Canis lupus familiaris; settings: in vivo; summary of the method: as §5
[17] = Oral bioavailability in rat at 5 mg/kg; format: ADME, organism-based; settings: in vivo
Summary of the method: (§7)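 F% in rat and dog after a 5 mg/kg PO dose, referenced to the 1 mg/kg IV PK parameters.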

[18] = Cmax in rat at 5 mg/kg, po; format: ADME, organism-based; parameters: dose 5 mg/kg, route oral; settings: in vivo
[19] = Thermodynamic solubility of the compound at pH 7.4; format: physicochemical; settings: buffer, read-out: Therm_solubility
[20] = tested on: Canis familiaris; experiment: Unbound clearance in dog at 1 mg/kg, iv; format: ADME, organism-based, Canis lupus familiaris; settings: in vivo; summary of the method: as §5
[21] = Efflux ratio of permeability in MDCK cells; format: ADME, cell-based, Canis lupus familiaris; settings: dog
[22] = Oral bioavailability in dog at 5 mg/kg; format: ADME, organism-based, Canis lupus familiaris; settings: in vivo; summary of the method: as §7
[23] = tested on: Homo sapiens; experiment: Toxicity in human up to 800 mg, bid administered for 14 days; settings: 336 h
[24] = Cmax in rat at 300 mg/kg, po; format: ADME, organism-based; parameters: dose 300 mg/kg, route oral; settings: in vivo
[25] = tested on: Cystic fibrosis transmembrane conductance regulator (Homo sapiens), P13569 [S549N]; experiment: Potentiation of CFTR S549N mutant (unknown origin) expressed in HEK293 cells incubated for 10 mins in presence of forskolin measured for 2 mins by YFP halide assay relative to ivacaftor; format: cell-based
Chain of Cystic fibrosis transmembrane conductance regulator (Homo sapiens), P13569 [S549N] (P13569 whole entry S549N): as the sequence (P13569 whole entry G551D) above, with S549N, D551G counted along it

[26] = target: Cytochrome P450 2C19 (Homo sapiens, UniProt P33261); experiment: Inhibition of CYP2C19 (unknown origin); format: ADME
[27] = AUC in rat at 300 mg/kg, po; format: ADME, organism-based; settings: in vivo
[28] = target: Cytochrome P450 3A4 (Homo sapiens, UniProt P08684); experiment: Inhibition of CYP3A4 (unknown origin); format: ADME
Chain of Cytochrome P450 3A4 (P08684 whole entry): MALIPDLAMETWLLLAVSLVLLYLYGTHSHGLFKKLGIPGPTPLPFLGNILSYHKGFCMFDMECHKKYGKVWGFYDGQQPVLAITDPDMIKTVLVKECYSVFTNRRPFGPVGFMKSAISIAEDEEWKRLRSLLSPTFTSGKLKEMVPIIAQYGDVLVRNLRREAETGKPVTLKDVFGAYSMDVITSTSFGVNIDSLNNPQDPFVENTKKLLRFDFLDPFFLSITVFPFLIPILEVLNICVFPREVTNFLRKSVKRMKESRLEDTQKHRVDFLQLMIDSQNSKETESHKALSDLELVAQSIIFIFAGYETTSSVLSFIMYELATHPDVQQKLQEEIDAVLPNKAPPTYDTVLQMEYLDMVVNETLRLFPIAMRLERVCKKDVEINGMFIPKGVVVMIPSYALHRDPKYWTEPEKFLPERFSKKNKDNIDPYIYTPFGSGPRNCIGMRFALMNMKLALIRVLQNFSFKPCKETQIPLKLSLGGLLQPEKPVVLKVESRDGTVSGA

[29] = Permeability across apical to basolateral side in MDCK cells; format: ADME, cell-based, Canis lupus familiaris; settings: dog, read-out: permeability
[30] = Unbound intrinsic clearance in rat hepatocytes; format: ADME, cell-based, Hepatocyte
Summary of the method: (§8)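 Intrinsic clearance in liver microsomes or hepatocytes, corrected for non-specific binding using fraction unbound in microsomes (Fu,mic) or in hepatocyte incubations (Fu,inc).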

[31] = Unbound intrinsic clearance in rat microsomes; format: ADME, Microsome; summary of the method: as §8
[32] = Clearance in dog at 1 mg/kg, iv; format: ADME, organism-based, Canis lupus familiaris; settings: in vivo; summary of the method: as §5
[33] = target: Cytochrome P450 2D6 (Homo sapiens, UniProt P10635); experiment: Inhibition of CYP2D6 (unknown origin); format: ADME
Chain of Cytochrome P450 2D6 (P10635 whole entry): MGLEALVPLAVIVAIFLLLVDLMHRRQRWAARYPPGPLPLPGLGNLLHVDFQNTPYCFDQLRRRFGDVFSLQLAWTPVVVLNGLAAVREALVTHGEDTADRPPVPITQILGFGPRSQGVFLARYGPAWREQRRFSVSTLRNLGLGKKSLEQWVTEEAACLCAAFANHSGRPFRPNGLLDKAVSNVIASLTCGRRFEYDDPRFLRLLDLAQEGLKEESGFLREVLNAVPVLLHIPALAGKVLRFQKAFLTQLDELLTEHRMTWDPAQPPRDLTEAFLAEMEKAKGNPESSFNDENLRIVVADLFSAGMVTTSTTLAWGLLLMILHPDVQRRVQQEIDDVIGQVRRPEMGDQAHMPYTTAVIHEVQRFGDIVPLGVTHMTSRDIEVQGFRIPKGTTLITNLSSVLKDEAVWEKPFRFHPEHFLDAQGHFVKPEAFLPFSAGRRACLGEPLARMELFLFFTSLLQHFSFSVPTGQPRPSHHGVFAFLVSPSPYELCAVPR

[34] = Half life in rat at 1 mg/kg, iv; format: ADME, organism-based; settings: in vivo; summary of the method: as §5
[35] = tested on: Homo sapiens; experiment: Toxicity in human up to 2000 mg administered as single dose
[36] = target: Cytochrome P450 2C9 (Homo sapiens, UniProt P11712); experiment: Inhibition of CYP2C9 (unknown origin); format: ADME
Chain of Cytochrome P450 2C9 (P11712 whole entry): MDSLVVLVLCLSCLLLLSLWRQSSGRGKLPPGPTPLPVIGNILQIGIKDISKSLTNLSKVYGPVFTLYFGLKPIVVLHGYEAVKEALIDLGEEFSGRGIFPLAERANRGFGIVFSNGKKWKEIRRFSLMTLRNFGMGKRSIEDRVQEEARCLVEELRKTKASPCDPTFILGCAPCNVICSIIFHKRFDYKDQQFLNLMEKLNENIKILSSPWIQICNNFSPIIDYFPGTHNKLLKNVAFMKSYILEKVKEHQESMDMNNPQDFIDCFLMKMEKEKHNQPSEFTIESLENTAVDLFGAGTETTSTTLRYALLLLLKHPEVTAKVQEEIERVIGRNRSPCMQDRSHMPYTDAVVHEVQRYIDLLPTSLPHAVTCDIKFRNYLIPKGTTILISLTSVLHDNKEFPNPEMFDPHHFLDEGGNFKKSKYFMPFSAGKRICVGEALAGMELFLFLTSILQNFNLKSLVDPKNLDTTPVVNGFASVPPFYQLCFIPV

[37] = AUC in rat at 5 mg/kg, po; format: ADME, organism-based; settings: in vivo
[38] = tested on: Cystic fibrosis transmembrane conductance regulator (Homo sapiens), P13569 [G178R]; experiment: Potentiation of CFTR G178R mutant (unknown origin) expressed in HEK293 cells incubated for 10 mins in presence of forskolin measured for 2 mins by YFP halide assay relative to ivacaftor; format: cell-based
Chain of Cystic fibrosis transmembrane conductance regulator (Homo sapiens), P13569 [G178R] (P13569 whole entry G178R): as the sequence (P13569 whole entry G551D) above, with G178R, D551G counted along it

[39] = Unbound intrinsic clearance in human hepatocytes; format: ADME, cell-based, Hepatocyte
[40] = target: T1, Cystic fibrosis transmembrane conductance regulator; experiment: Potentiation of CFTR G551D mutant in primary HBE cells assessed as increase in channel conductivity measured every 2 mins for 20 mins by TECC assay; format: cell-based; summary of the method: as §6

Compound `Cc1ccc(C(=O)Nc2sc3c(c2C(N)=O)CCOC3)s1` has a pEC50 [1] of 6.11 and an Activity [2] of 74%.
Work on `CC1(C)Cc2c(sc(NC(=O)c3cc(C(F)(F)F)n[nH]3)c2C(N)=O)C(C)(C)O1` yielded an Activity [2] of 107% and an Activity [3] of 49%.
In the case of `CC1(C)Cc2c(sc(NC(=O)Cc3ccn[nH]3)c2C(N)=O)C(C)(C)O1`, the pEC50 [1] was 6.87.
`CC1(C)Cc2c(sc(NC(=O)c3ccccc3O)c2C(N)=O)CO1` gave a pEC50 [1] of 7.89, an Activity [2] of 93% and a pEC50 [4] of 6.31. For the same compound, the Activity [3] was 51%.
`Cc1cn[nH]c1C(=O)Nc1sc2c(c1C(N)=O)CC(C)(C)OC2(C)C` gave a pEC50 [1] of 8.70, an Activity [2] of 96% and a pEC50 [4] of 6.91. The Activity [3] was 83%.
For `CC1(C)Cc2c(sc(NC(=O)c3ccccc3NS(C)(=O)=O)c2C(N)=O)C(C)(C)O1`, the pEC50 [1] was 6.83.
Compound `Cc1cc(C(=O)Nc2sc3c(c2C(N)=O)CC(C)(C)OC3(C)C)[nH]n1` has a pEC50 [1] of 7.89, an Activity [2] of 81% and an Activity [3] of 73%.
In the case of `CC1(C)Cc2c(sc(NC(=O)c3ccn[nH]3)c2C(N)=O)C(C)(C)O1`, the half-life [5] was 3 h, the solubility thermodynamic [6] was 11 µM (≈ 3.83 µg/mL) and the Activity [7] was “Active”. It also gave a clearance [8] of 1.92 L/h/kg, a CL free [9] of 24 L/h/kg and an Efficacy [10] of 119%. It also gave a Vd [11] of 4.8 L/kg, a CL free [12] of 1.1 L/h/kg and a pEC50 [13] of less than 4.00. The Activity [14] was 200%, the pEC50 [15] was less than 4.48 and the Vd [16] was 1.4 L/kg. For the same compound, the bioavailability [17] was 67%, the Cmax [18] was 0.331 µg/mL and the solubility thermodynamic [19] was 8.6 µM (≈ 3 µg/mL). The CL free [20] was 6.4 L/h/kg, the efflux ratio [21] was 2.6 and the bioavailability [22] was greater than 100%. The Activity [23] was “Non-Toxic”, the pEC50 [1] was 8.52 and the Activity [2] was 105%. It also gave a Cmax [24] of 4.67 µg/mL, an Efficacy [25] of 143% and a pEC50 [26] of less than 4.00. It also gave an AUC [27] of 68.2 µg·h/mL, a pEC50 [28] of less than 4.00 and a Papp A→B [29] of 110 nm/s. For the same compound, the pEC50 [4] was 6.47, the Activity [3] was 103% and the CL free [30] was 5.7 L/h/kg. It also gave a CL free [31] of 1.7 L/h/kg, a clearance [32] of 0.32 L/h/kg and a pEC50 [33] of less than 4.00. For the same compound, the half-life [34] was 1.84 h, the Activity [35] was “Non-Toxic” and the pEC50 [36] was less than 4.00. For the same compound, the AUC [37] was 1.54 µg·h/mL, the Efficacy [38] was 158% and the CL free [39] was 1.8 L/h/kg. It also gave a pEC50 [40] of 6.74.
Compound `CC1(C)Cc2c(sc(NC(=O)C3(O)CC3)c2C(N)=O)C(C)(C)O1` has a pEC50 [1] of 7.64.
`CC1(C)Cc2c(sc(NC(=O)c3nnc[nH]3)c2C(N)=O)C(C)(C)O1` gave a pEC50 [1] of 6.33.
For `CC1(C)Cc2c(sc(NC(=O)C(C)(C)O)c2C(N)=O)C(C)(C)O1`, the pEC50 [1] was 7.80.
`CC1(C)Cc2c(sc(NC(=O)C3CNC(=O)C3)c2C(N)=O)C(C)(C)O1` (centres undefined) gave a pEC50 [1] of less than 5.00.
With `Cc1[nH]nc(C(=O)Nc2sc3c(c2C(N)=O)CC(C)(C)OC3(C)C)c1Cl` the pEC50 [1] was 7.96 and the pEC50 [4] was 6.70.
Work on `CC1(C)Cc2c(sc(NC(=O)C3(CO)CC3)c2C(N)=O)C(C)(C)O1` yielded a pEC50 [1] of 7.82, an Activity [2] of 105% and a pEC50 [4] of 5.88. For the same compound, the Activity [3] was 57%.
Compound `Cc1n[nH]c(C(=O)Nc2sc3c(c2C(N)=O)CC(C)(C)OC3(C)C)c1Cl` has an Activity [2] of 92% and an Activity [3] of 68%.

From ChEMBL document CHEMBL4024762, “Discovery of N-(3-Carbamoyl-5,5,7,7-tetramethyl-5,7-dihydro-4H-thieno[2,3-c]pyran-2-yl)-lH-pyrazole-5-carboxamide (GLPG1837), a Novel Potentiator Which Can Open Class III Mutant Cystic Fibrosis Transmembrane Conductance Regulator (CFTR) Channels to a High Extent” (J Med Chem, 2018)
